In the library only some 1.5% were active in any assay of this set; here they are far more common.
ZTA counter – counter-screen for EBNA-1 inhibitors: inhibitors of Epstein-Barr virus ZTA | P03206 | 320,000 compounds, 0.15% hits | AID 2234 | ZTA-DNA binding, fluorescence polarization | inhibition, % at 11 µM; in the data active = inhibition above about 33%
Target sequence (P03206 whole entry, looked up): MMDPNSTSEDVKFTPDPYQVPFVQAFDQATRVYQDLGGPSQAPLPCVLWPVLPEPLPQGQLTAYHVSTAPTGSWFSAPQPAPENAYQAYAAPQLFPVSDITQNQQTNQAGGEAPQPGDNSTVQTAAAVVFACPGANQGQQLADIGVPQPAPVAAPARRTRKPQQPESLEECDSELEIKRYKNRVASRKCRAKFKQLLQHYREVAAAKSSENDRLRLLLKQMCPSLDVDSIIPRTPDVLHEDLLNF
LANA-H2A inh – blocks KSHV LANA binding to histone H2A/H2B; Q9QR71; cell-free LANA-H2A/H2B peptide, fluorescence polarization; inhibition, % (concentration not given with the values); 320,000 compounds, 0.6% hits; in the data active = inhibition mostly above about 10%, no sharp cut-off; inactive = mostly below about 6.7%
CSN inh – inhibitors of human CSN-mediated cullin deneddylation; Purified CSN, SCF-Nedd8-OG deneddylation, fluorescence polarization; inhibition, % at 12.5 µM; 360,000 compounds, 0.38% hits; AID 651999;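 active = pattern-corrected inhibition above about 35%, with an unprinted fluorescence ratio check between 0.5 and 1.5, limit read from the data, passing the limit was not always enough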
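Assay system: HEK293T-derived human Csn5 enzyme; quantity: 0.24 nM enzyme; medium: Tris/NaCl/DTT buffer, pH 7.5; also added: substrate SCFSkp2-Nedd8OG, 10 nM; doses: 12.5 µM compound; schedule: 90 min reaction at room temperature; signal: FP; read-out: % inhibition of substrate cleavage by Csn5; benchmarks: substrate-only high control, full reaction low control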
A1 inh – inhibitors of the anti-apoptotic protein A1, read as caspase activation; 330,000 compounds, 0.066% hits; MEF A1-2A-BIM cells, Caspase-Glo 3/7 luminescence, 3 h; percent of clofoctol response, vehicle zero; caspase activation, % (concentration not given with the values);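 active = over half of replicate activation scores above 10%, or exactly half above 10 with the replicate mean above 10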
EBNA-1 inhibitor – blocks EBNA-1 binding to DNA; AID 1950; EBNA-1 DNA binding, fluorescence polarization; 300,000 compounds, 0.34% hits; inhibition, % at 14.8 µM; in the data active = inhibition above about 28%
HNF4A DNA FP – change in binding of human HNF4 alpha to DNA. 360,000 compounds, 0.3% hits. HNF4a-FITC DNA binding, fluorescence polarization, 1 h. activity change, % at 10 µM. P41235; in the data active = activity change above about 30%, passing the limit was not always enough
Hits are given with their value; . = inactive; / = not tested or not shown; + = active, no number.

SMILES | ZTA counter | LANA-H2A inh | CSN inh | A1 inh | EBNA-1 inhibitor | HNF4A DNA FP
COc1ccc(NC(=O)/C(C#N)=C\c2ccc(Br)o2)cc1 | . | . | . | . | . | .
CC(Oc1ccccc1)C(=O)NC1CC(C)(C)NC(C)(C)C1 (stereo not drawn) | . | 17 | . | . | . | .
CCc1nn(CC(=O)N2CC(C)CC(C)C2)c(=O)c2cccn12 (stereo not drawn) | . | . | . | . | . | .
COc1ccc(C)cc1Nc1n[n+](-c2ccccc2)c(-c2ccc(N(C)C)cc2)s1 | . | . | . | . | . | 68
CN(c1ccccc1)S(=O)(=O)c1ccc(C(=O)NCC(c2ccco2)N2CCCCC2)cc1 (stereo not drawn) | . | 38.6 | . | . | / | .
CCOc1ccc(C(=O)Nc2ccc(S(=O)(=O)N3C[C@@H]4C[C@@H](C3)c3cccc(=O)n3C4)cc2)cc1 | . | 17.4 | . | . | / | .
COC(=O)[C@@]12C[C@@H](CC(=O)N3CCC(c4ccccc4)CC3)C(=O)N(Cc3ccco3)C1=CCC(C)(C)C2 | / | / | 120.6 | / | / | .
Cc1cccc(NC(=O)/C(C#N)=C/c2cn(CC(=O)NCc3ccco3)c3ccccc23)c1 | . | . | . | 53 | . | .
CN(C)CCNc1ccc(CO)c2sc3ccc(O)cc3c(=O)c12 | / | / | . | / | / | 35.6
Cc1ccc(C)c(NC(=S)Nc2cccc3cnccc23)c1 | . | . | 35.5 | . | . | .
COc1cccc(NC(=O)N2CCCC2C(=O)Nc2cc(C)ccc2OC)c1 (stereo not drawn) | . | . | . | . | . | .
O=c1c2ccccc2nc(-c2ccccc2)n1CCN1CCOCC1 | . | . | . | . | . | .
O=C1OC(CC(=O)N(Cc2nnc(-c3ccccc3Cl)o2)C2CC2)c2ccccc21 (stereo not drawn) | . | 20.3 | . | . | / | .
CC1=CC(=O)C=C(C)C1=NOS(=O)(=O)c1ccccc1 | / | / | . | / | / | .
COc1ccccc1CNC(=O)COC(=O)c1ccc(-n2cnnn2)cc1 | . | . | . | . | . | .
CC(C)C[C@H]1CNC(=S)N1C[C@H]1CCCN1C[C@H](CC(C)C)N1C[C@H](CC(C)C)N(CCc2ccccc2)C1=S | / | / | . | / | / | .
O=C(CCc1nc(-c2ccc(Cl)cc2)no1)NCc1ccccc1CN1CCOCC1 | . | . | . | . | / | .
O=C(Nc1ccc2oc(-c3ccncc3)nc2c1)c1ccc2c(c1)OCCO2 | . | . | . | . | . | .
CCOc1ccc(N2C(=O)CS/C2=C(\C(Cl)=C(Cl)Cl)[N+](=O)[O-])cc1 | . | . | . | . | . | 35
O=C(Nc1ccc2c(c1)OCO2)C1CC(=O)N(c2ccc3c(c2)OCCO3)C1 (stereo not drawn) | . | . | . | . | . | .
Cn1c(=O)[nH]c(=O)c2c1nc(Br)n2CCCO | . | 4.4 | . | . | . | .
Cc1nn(-c2ccc(Cl)cc2)c2[nH]c(=O)c(CNCc3ccc4c(c3)OCO4)cc12 | . | 24 | . | . | . | .
COc1cccc(-c2cnc(C(O)c3ccc(Cl)cc3C)[nH]2)c1 (stereo not drawn) | / | / | . | / | / | .
COc1ccc(-c2nnc(SCc3csc(N)n3)n2C)cc1 | . | . | . | . | . | 37
Oc1ccc(Cl)cc1-c1cc(-c2ccco2)[nH]n1 | . | . | 45 | . | . | .
Cc1cc(C)c(NC(=O)COC(=O)c2cccc3c2C(=O)c2ccccc2C3=O)c(C)c1 | . | . | . | . | . | .
CCOc1ccc(OCc2ccc(C(=O)N3CCCCC3)o2)cc1 | . | . | . | . | . | 36.1
COc1cc(C2C(C#N)=C(N)OC3=C2C(=O)CC(C)(C)C3)ccc1OCCN1CCOCC1 (stereo not drawn) | . | . | . | . | . | .
COC(=O)[C@]12CCCCC=C1N(Cc1ccc(Cl)cc1Cl)C(=O)[C@H](CC(=O)NCCc1ccccc1OC)C2 | / | / | . | / | / | .

Bioassay records from PubChem BioAssay.
